pIC50: −log10 of the molar value.
Legend:
Heat shock protein HSP90 [1] = biological target: T1, Heat shock protein HSP90 (Homo sapiens, UniProt P07900+P08238); assay: Binding affinity to recombinant […] biotinylated-HSP90 N-terminal domain (9 to 236 residues) (unknown origin) expressed in Escherichia coli BL21 (DE3) by biolayer interferometry
Procedure, shortened: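 Biotinylated Hsp90 (100 µg/mL) loaded onto streptavidin sensors prewetted 10 min in PBS with 0.05% BSA and 0.01% Tween 20. Analyte binding measured at 28 °C. Double reference subtraction applied; data fitted to a 1:1 model with K_D = K_off/K_on.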

HCT-116 [2] = assay: Antiproliferative activity against human HCT116 cells measured after 72 hrs by CCK8 assay; format: functional, cell-based; conditions: HCT-116, 72 h
Procedure, shortened: (§1)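 Cells grown in RPMI 1640 with 10% FBS at 37 °C, 5% CO2; STR-authenticated and mycoplasma-checked. Seeded at 3000-5000 cells/well and left 24 h. Serial compound dilutions added for 72 h, with matched DMSO as control. Viability read by CCK8 kit using the standard protocol. IC50 values derived from at least three parallel experiments.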

A549 = assay: Antiproliferative activity against human A549 cells measured after 72 hrs by CCK8 assay; format: functional, cell-based; conditions: A549, 72 h; procedure, shortened: as §1
Heat shock protein HSP90 [3] = biological target: T1, Heat shock protein HSP90; assay: Inhibition of recombinant full-length HSP90 ATPase activity N-terminal domain (9 to 236 residues) (unknown origin) expressed in Escherichia coli BL21 (DE3) measured after 1 hr by ADP hunter plus assay
[4] = Permeability of the compound at pH 7.4 by PAMPA; format: ADME; conditions: read-out: permeability
Procedure, shortened: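 Permeability coefficient (Pe) was measured at pH 7.4 by double-sink PAMPA.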

[5] = Stability of the compound in mouse plasma assessed as parent compound remaining at 1 uM measured immediately by LC-MS/MS analysis; format: ADME, cell-free; conditions: read-out: Stability
Procedure, shortened: (§2)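 Compound diluted from 10 mM DMSO stock to 1 μM in mouse or human plasma and held at 37 °C in a water bath. Reactions were stopped with acetonitrile at 0, 10, 30, 60 and 90 min. Parent compound was quantified by LC-MS/MS as % remaining.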

[6] = Stability of the compound in mouse plasma assessed as parent compound remaining at 1 uM measured after 10 mins by LC-MS/MS analysis; format: ADME, cell-free; conditions: read-out: Stability; procedure, shortened: as §2
[7] = Stability of the compound in mouse plasma assessed as parent compound remaining at 1 uM measured after 60 mins by LC-MS/MS analysis; format: ADME, cell-free; conditions: read-out: Stability; procedure, shortened: as §2
[8] = Stability of the compound in human plasma assessed as parent compound remaining at 1 uM measured after 10 mins by LC-MS/MS analysis; format: ADME, cell-free; conditions: read-out: Stability; procedure, shortened: as §2
[9] = Stability of the compound in human plasma assessed as parent compound remaining at 1 uM measured after 30 mins by LC-MS/MS analysis; format: ADME, cell-free; conditions: read-out: Stability; procedure, shortened: as §2
[10] = Half life in mouse liver microsomes at 10 uM preincubated for 5 mins followed by NADPH addition by LC-MS/MS analysis; format: ADME, Microsome
Procedure, shortened: (§3)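 Compound at 10 µM preincubated 5 min at 37 °C with human or mouse liver microsomes (0.5 mg/mL) in 100 mM phosphate, pH 7.4. Reaction started with 1 mM NADPH, stopped with cold acetonitrile, centrifuged and analysed by LC-MS/MS.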

[11] = Clearance in mouse liver microsomes at 10 uM preincubated for 5 mins followed by NADPH addition by LC-MS/MS analysis; format: ADME, Microsome; conditions: read-out: CLH; procedure, shortened: as §3
[12] = Effect on HSP70 in human HCT116 cells up to 10 uM measured after 24 hrs by Western blot analysis; format: cell-based
Procedure, shortened: (§4)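 HCT116 cells treated with 0, 1, 5 or 10 µM for 24 h, or with 10 µM for 0, 4, 12, 24 or 48 h. Lysates separated by SDS-PAGE and blotted. Membranes blocked in 5% milk, primary antibodies overnight at 4 °C, HRP secondaries, chemiluminescent detection.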

[13] = Effect on HSP70 in human HCT116 cells at 10 uM measured up to 48 hrs by Western blot analysis; format: cell-based; procedure, shortened: as §4
HCT-116 [14] = assay: Effect on CDC37 expression in human HCT116 cells up to 10 uM measured after 24 hrs by Western blot analysis; format: cell-based; conditions: hct-116, 24 h; procedure, shortened: as §4
HCT-116 [15] = assay: Effect on total phosphorylated CDC37 expression in human HCT116 cells up to 10 uM measured after 24 hrs by Western blot analysis; format: ADME, cell-based; conditions: hct-116, 24 h; procedure, shortened: as §4
HCT-116 [16] = assay: Effect on HSP90 expression in human HCT116 cells at 10 uM measured up to 48 hrs by Western blot analysis; format: cell-based; conditions: hct-116, 48 h; procedure, shortened: as §4
HCT-116 [17] = assay: Effect on CDC37 expression in human HCT116 cells at 10 uM measured up to 48 hrs by Western blot analysis; format: cell-based; conditions: hct-116, 48 h; procedure, shortened: as §4
HCT-116 [18] = assay: Effect on total phosphorylated CDC37 expression in human HCT116 cells at 10 uM measured up to 48 hrs by Western blot analysis; format: ADME, cell-based; conditions: hct-116, 48 h; procedure, shortened: as §4
[19] = Cmax in plasma of human HCT116 cells xenografted BALB/c mouse at 80 mg/kg, po administered as single dose by LC-MS/MS analysis; format: ADME, organism-based; set-up: dose 80 mg/kg, route oral
Procedure, shortened: (§5)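 Tumour-bearing mice (n = 6 per group) given one oral dose of 80 mg/kg. Blood and tumour collected into heparinized tubes at 0, 0.25, 0.5, 1, 2, 4, 8, 12 and 24 h. Plasma obtained by centrifugation at 3000 rpm for 10 min. Samples stored at -80 °C and quantified by LC-MS/MS.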

[20] = AUC (0 to t) in plasma of human HCT116 cells xenografted BALB/c mouse at 80 mg/kg, po administered as single dose by LC-MS/MS analysis; format: ADME, organism-based; procedure, shortened: as §5
[21] = Apparent volume of distribution during terminal phase in plasma of human HCT116 cells xenografted BALB/c mouse at 80 mg/kg, po administered as single dose by LC-MS/MS analysis; format: ADME, organism-based; conditions: read-out: Vz/F
Procedure, shortened: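 Xenograft mice (n = 6 per group) received a single 80 mg/kg oral dose. Plasma and tumour were sampled over 0–24 h into heparinized tubes and analysed by LC-MS/MS.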

[22] = Tmax in tumor of human HCT116 cells xenografted BALB/c mouse at 80 mg/kg, po administered as single dose by LC-MS/MS analysis; format: ADME, organism-based, Neoplasm
Procedure, shortened: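 HCT116-xenografted mice (n = 6 per group) received a single oral 80 mg/kg dose. Blood and tumor were sampled at 0 to 24 h. Plasma was obtained by centrifugation at 3000 rpm for 10 min. Samples were stored at −80 °C and quantified by LC-MS/MS.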

[23] = Cmax in tumor of human HCT116 cells xenografted BALB/c mouse at 80 mg/kg, po administered as single dose by LC-MS/MS analysis; format: ADME, organism-based, Neoplasm; set-up: dose 80 mg/kg, route oral; procedure, shortened: as §5
[24] = Half life in plasma of human HCT116 cells xenografted BALB/c mouse at 80 mg/kg administered as single dose by LC-MS/MS analysis

Cc1cc(C)c(S(=O)(=O)N(CC(=O)O)c2ccc(Nc3ccnc(N4CCNCC4)n3)cc2)c(C)c1 gave a Kd (Heat shock protein HSP90 [1]) of 500 nM, a pIC50 (HCT-116 [2]) of 5.76 and a pIC50 (A549) of under 4.30. For the same compound, the IC50 (Heat shock protein HSP90 [3]) was over 100000 nM, the Papp [4] was 104 ×10⁻⁶ cm/s and the remaining at 0 min, 1 µM [5] was 100%. The remaining at 10 min, 1 µM [6] was 100%, the remaining at 1 h, 1 µM [7] was 101% and the remaining at 10 min, 1 µM [8] was 98%. The remaining at 0.5 h, 1 µM [9] was 104%, the half-life at 10 µM [10] was 1.6 h and the microsomal CLint at 10 µM [11] was 10.3 µL/min/mg. For the same compound, the Activity [12] was “Non-Toxic”, the Activity [13] was “Non-Toxic” and the Activity (HCT-116 [14]) was “Non-Toxic”. The Activity (HCT-116 [15]) was “Non-Toxic”, the Activity (HCT-116 [16]) was “Non-Toxic” and the Activity (HCT-116 [17]) was “Non-Toxic”. The Activity (HCT-116 [18]) was “Non-Toxic”, the Cmax [19] was 308 µg/mL and the AUC(0-t) [20] was 533 µg·h/mL. The Vd/F [21] was 0.392 L/kg, the Tmax [22] was 1 h and the Cmax [23] was 50 µg/mL. It also gave a T1/2 [24] of 1.46 h.

Source: ChEMBL document CHEMBL4376883, “Discovery and Optimization of Small Molecules Targeting the Protein-Protein Interaction of Heat Shock Protein 90 (Hsp90) and Cell Division Cycle 37 as Orally Active Inhibitors for the Treatment of Colorectal Cancer” (J Med Chem, 2020)
